The values that follow come from ChEMBL document CHEMBL1811821, “Cystic fibrosis: a new target for 4-Imidazo[2,1-b]thiazole-1,4-dihydropyridines” (J Med Chem, 2011).

The IC50 is the concentration that gives 50% inhibition. The term inhibition denotes the relative decrease from the control value, in per cent. For orientation: Kd means the free concentration of one partner at which half of the binding sites on the other are occupied at equilibrium, for simple one-to-one binding. By EC50 is commonly meant the concentration needed to bring the measured effect to its halfway point.

A short description of assay [1]: Negative ionotropic activity in potassium depolarized guinea pig longitudinal smooth muscle assessed as inhibition of calcium-induced contraction. The class given is functional, Cavia porcellus.
Assay [2] is described as follows: Negative chronotropic activity against potassium-induced contraction in guinea pig right atrium assessed as decrease atrial rate at 10^-5 M relative to control. Particulars: Cavia porcellus, Cardiac atrium. The class given is functional. In a few lines: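 Spontaneously beating isolated guinea pig right atrium, pretreatment rate 165–190 beats/min. Drugs added cumulatively. Decrease in atrial rate expressed as percent change from control, n = 7–8. […] Control versus treated tested at each concentration by Student's t-test, P < 0.05. Mean ± SEM.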

A short description of assay [3]: Negative ionotropic activity against potassium-induced contraction in guinea pig left atrium assessed as […] at 5 X 10^-7 M relative to control. Type of assay: functional. The conditions noted are these: Cavia porcellus, Cardiac atrium. The essentials: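 Isolated guinea pig left atrium paced at 1 Hz. Drugs added cumulatively. Negative inotropic effect expressed as percent change from control, n = 5–6. […] Student's t-test against control at each concentration, P < 0.05. Mean ± SEM.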

The nature of assay [4]: Bronchodilatory activity in guinea pig trachea assessed as inhibition of carbachol-induced contraction at 10^-5 M. The class given is functional. The conditions noted are these: Cavia porcellus.
Assay [5] in a line: Binding affinity to CFTR F508 deletion mutant expressed in forskolin-stimulated FRT cells assessed as increase in iodine influx measured as YFP quenching rate after 24 hrs by fluorescence assay. The class given is cell-based. The essentials: (§1)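 ΔF508-CFTR and halide-sensitive YFP coexpressed in FRT cells, held at 27 °C for 24 h for rescue, then stimulated 30–40 min with 20 μM forskolin with or without compound at 0.2, 2 and 20 μM. Fluorescence read before and after I– addition (100 mM final). Normalized decay fitted exponentially for maximal quenching rate; dose–response fitted with Hill equation for potency and maximal effect. Three independent determinations.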

For another assay, the system named is Aorta. Put plainly: Vasorelaxant activity in potassium depolarized guinea pig aortic strip assessed as inhibition of calcium-induced contraction at 10^-5 M. The class given is functional. The conditions noted are these: Cavia porcellus. The essentials: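 Guinea pig aortic strips depolarized with 80 mM K+, with cumulative drug addition. Relaxation given as mean ± SEM. […] Student's t-test against control, P < 0.05.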

Assay [6] relates to Cystic fibrosis transmembrane conductance regulator (Homo sapiens), P13569 [F508del]. Kind of assay: Activity at CFTR F508 deletion mutant expressed in forskolin-stimulated FRT cells assessed as maximal increase in iodine influx measured as YFP quenching rate after 24 hrs by fluorescence assay. The class given is cell-based. The essentials: as §1
Chain of Cystic fibrosis transmembrane conductance regulator (Homo sapiens), P13569 [F508del] (P13569 as listed by the source): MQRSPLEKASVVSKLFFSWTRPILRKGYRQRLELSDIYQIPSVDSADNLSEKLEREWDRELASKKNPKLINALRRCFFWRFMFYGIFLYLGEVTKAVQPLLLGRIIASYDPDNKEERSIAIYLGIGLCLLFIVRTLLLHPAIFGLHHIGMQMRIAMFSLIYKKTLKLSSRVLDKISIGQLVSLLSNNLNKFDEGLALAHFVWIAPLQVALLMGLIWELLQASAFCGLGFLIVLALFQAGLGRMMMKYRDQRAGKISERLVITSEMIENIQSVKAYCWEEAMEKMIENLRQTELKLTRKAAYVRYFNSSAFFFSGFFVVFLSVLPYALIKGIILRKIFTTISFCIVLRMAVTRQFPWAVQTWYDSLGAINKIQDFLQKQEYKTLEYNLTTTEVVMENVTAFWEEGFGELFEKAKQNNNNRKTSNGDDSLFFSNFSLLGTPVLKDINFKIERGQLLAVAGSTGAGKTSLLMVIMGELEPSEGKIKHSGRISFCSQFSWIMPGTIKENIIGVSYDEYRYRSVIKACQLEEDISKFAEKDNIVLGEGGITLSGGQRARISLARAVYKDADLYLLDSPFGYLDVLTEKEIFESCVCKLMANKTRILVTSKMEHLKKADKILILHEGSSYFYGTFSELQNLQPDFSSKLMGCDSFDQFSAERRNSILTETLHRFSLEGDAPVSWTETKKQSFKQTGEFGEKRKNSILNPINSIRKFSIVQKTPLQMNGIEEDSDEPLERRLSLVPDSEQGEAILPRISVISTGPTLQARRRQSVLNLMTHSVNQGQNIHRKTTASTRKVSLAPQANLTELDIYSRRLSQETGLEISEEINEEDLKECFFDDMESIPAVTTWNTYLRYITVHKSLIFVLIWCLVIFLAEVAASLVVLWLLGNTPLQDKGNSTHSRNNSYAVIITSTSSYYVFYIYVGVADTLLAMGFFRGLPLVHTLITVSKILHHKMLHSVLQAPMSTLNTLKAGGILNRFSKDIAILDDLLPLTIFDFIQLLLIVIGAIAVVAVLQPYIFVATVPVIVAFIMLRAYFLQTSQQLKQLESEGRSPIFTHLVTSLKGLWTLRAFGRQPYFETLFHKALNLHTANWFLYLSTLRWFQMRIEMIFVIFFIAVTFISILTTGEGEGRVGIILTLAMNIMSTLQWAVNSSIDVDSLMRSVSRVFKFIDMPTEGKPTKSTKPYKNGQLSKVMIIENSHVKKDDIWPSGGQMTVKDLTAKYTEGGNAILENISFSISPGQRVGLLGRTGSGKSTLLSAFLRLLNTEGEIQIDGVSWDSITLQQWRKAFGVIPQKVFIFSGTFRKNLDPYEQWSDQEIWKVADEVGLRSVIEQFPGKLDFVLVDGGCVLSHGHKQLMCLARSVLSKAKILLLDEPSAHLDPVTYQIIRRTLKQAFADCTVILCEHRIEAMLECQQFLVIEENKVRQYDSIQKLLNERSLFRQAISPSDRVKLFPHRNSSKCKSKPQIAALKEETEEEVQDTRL
Assay [7] has the same test system. Put plainly: Activity at CFTR F508 deletion mutant expressed in forskolin-stimulated FRT cells assessed as maximal increase in iodine influx measured as YFP quenching rate after 24 hrs by fluorescence assay relative to nifedipine. The class given is cell-based. The essentials:
as §1

Assay [8] in a line: Negative ionotropic activity against potassium-induced contraction in guinea pig left atrium assessed as decrease in developed tension. The conditions noted are these: Cavia porcellus, Cardiac atrium.
Assay [9] can be described thus: Bronchodilatory activity in guinea pig trachea assessed as inhibition of carbachol-induced contraction. Type of assay: functional, tissue-based, Cavia porcellus.
For another assay, the species on record is Cavia porcellus. Kind of assay: Negative ionotropic activity in potassium depolarized guinea pig longitudinal smooth muscle assessed as inhibition of calcium-induced contraction at 10^-5 M. The class given is functional.
The nature of assay [10]: Ratio IC50 for nifedipine to compound for bronchodilatory activity in guinea pig trachea assessed as carbachol-induced contraction. Type of assay: functional, Cavia porcellus.

`C=CCOC(=O)C1=C(C)NC(C)=C(C(=O)OCC=C)C1c1ccc(C(C)(C)C)cc1`: the IC50 amounted to 1850 nM in assay [1] and 0.59 nM in assay [9]. Besides, the values for the inhibition at 10 µM (in assay [2]; in assay [4]; in the assay on Aorta) were 5%, 68% and 12%, respectively. Further, in assay [3], the inhibition at 0.5 µM stood at 71%. For the same compound, in assay [5], the dissociation constant Kd came to 170 nM. Further, in assay [6], the Emax was determined as 56 ms-1. For the same compound, the Ratio in [7] stood at 17. The EC50 in [8] was found to be 2.2 nM. In addition, in the assay listed under Cavia porcellus, the inhibition turned out to be 52%. For the same compound, the “Ratio IC50” value in assay [10] was 163.
